High-throughput results: PubChem BioAssay, several laboratories
UCH37 DUB inh: human UCH37 deubiquitinating enzyme inhibition; inhibition, % (no concentration beside the values); purified proteasome/UCH37, Ub-AMC cleavage fluorescence; Q9Y5K5; AID 588478; actives 0.33% (n = 330,000);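 active = mean inhibition over replicate wells above about 20%, limit read from the data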;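 also: 0% = compound-free wells with enzyme and 100% = wells lacking proteasome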
Target sequence (Q9Y5K5 whole entry, looked up): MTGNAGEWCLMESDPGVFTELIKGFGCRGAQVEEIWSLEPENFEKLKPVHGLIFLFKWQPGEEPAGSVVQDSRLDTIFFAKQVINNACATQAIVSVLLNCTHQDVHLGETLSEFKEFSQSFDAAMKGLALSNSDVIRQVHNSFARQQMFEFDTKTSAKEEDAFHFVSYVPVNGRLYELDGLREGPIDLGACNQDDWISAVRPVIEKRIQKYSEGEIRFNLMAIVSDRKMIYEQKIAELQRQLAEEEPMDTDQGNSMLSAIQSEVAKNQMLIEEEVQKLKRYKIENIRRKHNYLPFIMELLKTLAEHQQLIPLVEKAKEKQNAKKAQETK
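Signal – fluorescence, ex 355 nm, em 460 nm · System – Proteasome-bound UCH37 · Input – 0.15 nM proteasome as dispensed · Timing – 30 min preincubation with enzyme, 25 min cleavage at room temperature · Read-out basis – percent inhibition of cleavage signal versus uninhibited and no-proteasome wells · Medium – Tris-HCl pH 7.4 with ATP-MgCl2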
UPR CHOP act: apoptotic UPR (CHOP) activation; CHO-CHOP luciferase reporter, luminescence; percent of tunicamycin response over DMSO baseline; activation, % at 10 µM; actives 0.34% (n = 330,000);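 active = at 10 µM dose, activation of 40% or more, normalized to positive control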;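 also: 100% = tunicamycin at 10 µg/mL and 0% = DMSO alone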
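System: CHO-CHOP luciferase reporter cell line; amount: 500 cells/well; buffer or medium: F12 medium containing 10% fetal bovine serum; incubation: 6 h compound exposure at 37 °C after overnight seeding; measured by: luciferase luminescence after 10 min with Steady-Glo reagent; evaluation: % reporter activation, DMSO baseline versus tunicamycin full activation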
Fh CTSL1 inh: cathepsin L1 inhibition, PFM18AAP counter-screen; recombinant F. hepatica cathepsin L1, Z-Leu-Arg-MCA fluorescence; inhibition, % at 5.96 µM; actives 0.49% (n = 300,000); AID 1906;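 active = inhibition above the mean of all tested compounds plus 3 SD, set per screening campaign, cut at about 17% in these data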;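 also: 0% = plate median of test compound wells and 100% = 1 µM Z-Phe-Ala-diazomethylketone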
CHOP inhibitor: blocks CHOP induction under ER stress | actives 3.8% (n = 220,000) | CHO-K1 CHOP-promoter luciferase, tunicamycin-induced, 15-18 h | inhibition, % at 10 µM;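 active = compounds that reduced the stress-induced luciferase reporter signal by more than about 70% of percent inhibition, limit read from the data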;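 also: 0% = tunicamycin plus vehicle and 100% = wells without tunicamycin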
UPR XBP1 act: activators of adaptive arm of unfolded protein response (XBP1) | actives 0.33% (n = 330,000) | CHO-XBP1 luciferase reporter, IRE1-XBP1 UPR activation, luminescence; percent of tunicamycin response, DMSO as zero | activation, % at 20 µM;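 active = versus positive control, 20 µM dose yields 30% or more activation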;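 also: 100% = tunicamycin at 10 µg/mL and 0% = DMSO only wells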
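Material: CHO-XBP1 cells stably carrying IRE1-XBP1-driven luciferase reporter | Medium: F12 with 10% serum | Compound dosing: 20 µM single concentration, DMSO 1% | Incubation: Overnight seeding at 37 °C, 6 h compound treatment at 37 °C | Detection: Steady-Glo luminescence read | Read-out basis: % activation of reporter signal versus tunicamycin and DMSO controls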
CHOP inh conf: confirmation of CHOP induction inhibitors. shares compounds with CHOP inhibitor. CHO-CHOP promoter luciferase reporter, tunicamycin-induced, luminescence. inhibition, % at 10 µM. actives 45% (n = 2,100). AID 504437;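 active = mean of three repeat readings of reporter signal inhibition above a set limit, cut at about 70% in these data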;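 also: 0% = tunicamycin plus vehicle and 100% = wells lacking tunicamycin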
An asterisk follows results filed as active. Many of the other results were omitted from the sample, so hits are more common in it than they were.

`S=C(Nc1ccccc1Cl)Nc1ccc(Cl)cc1Cl` gave UCH37 DUB inh -6.3, UPR CHOP act -1.7, Fh CTSL1 inh 0.5, CHOP inhibitor 1.2 and UPR XBP1 act -0.8.
`CCc1ccc(C(=O)/C=C/c2ccc([N+](=O)[O-])o2)cc1` gave UCH37 DUB inh 1.0, UPR CHOP act -2.3, Fh CTSL1 inh 5.5, CHOP inhibitor 105.7*, UPR XBP1 act -3.4 and CHOP inh conf 139.8*.
`Cc1noc(C)c1C=NNc1ccc2ccccc2n1` gave UCH37 DUB inh -9.2.
Screening CNc1nc(N/N=C/c2cc3c(cc2[N+](=O)[O-])OCO3)nc(Nc2ccccc2)n1 returned UPR CHOP act 2.0, Fh CTSL1 inh -0.7, CHOP inhibitor 105.8*, UPR XBP1 act 7.6 and CHOP inh conf 24.9.
For CNc1ccc(Br)cc(C(=O)/C=C/c2ccc(Cl)cc2Cl)c1=O the results were UCH37 DUB inh 7.4, UPR CHOP act 5.0, Fh CTSL1 inh 2.1, CHOP inhibitor 103.2*, UPR XBP1 act -3.8 and CHOP inh conf -29.8.
`CCC(C=NNC(=O)CCCCC(=O)NN=CC(CC)CC)CC` gave UCH37 DUB inh 7.3.
O=C(Cc1cccs1)NN=Cc1ccccn1 was read as UCH37 DUB inh 1.9.
Screening COc1ccc2[nH]c(=O)c(CN(C3CCCCC3)C(c3nnnn3Cc3ccco3)C(C)C)cc2c1 (stereo unspecified) returned UPR CHOP act -7.0, Fh CTSL1 inh 13.5, CHOP inhibitor 101.7*, UPR XBP1 act -1.8 and CHOP inh conf 52.3.
Screening CCCC1/C(=N/O)CC(c2ccccc2)NC1c1ccccc1 (stereo unspecified) returned UPR CHOP act -0.7, Fh CTSL1 inh 0.1, CHOP inhibitor 105.5*, UPR XBP1 act -6.9 and CHOP inh conf 34.9.
For CCCCn1c(/N=C/c2ccc3c(c2)OCO3)nc2ccccc21 the results were UPR CHOP act 0.6, Fh CTSL1 inh -1.5, CHOP inhibitor 98.2*, UPR XBP1 act -2.0 and CHOP inh conf -1.2.
For O=C(NN=Cc1ccco1)c1cc(-c2cccc(Br)c2)nc2ccccc12 the results were UCH37 DUB inh -10.7.
For O=C(N/N=C/c1ccc(O)c2ncccc12)c1cccc(Br)c1 the results were UPR CHOP act 1.5, Fh CTSL1 inh 3.6, CHOP inhibitor 105.3*, UPR XBP1 act 0.9 and CHOP inh conf 37.8.
Screening O=C(Nc1cccc(Cl)c1)NC1(C(=O)NCc2cccs2)CCCCC1 returned UCH37 DUB inh 1.4, UPR CHOP act -3.2, Fh CTSL1 inh 3.6, CHOP inhibitor 104.0*, UPR XBP1 act -2.8 and CHOP inh conf 23.8.
Screening COC(=O)c1c(NC(=O)Nc2ccc(Cl)cc2)sc(C)c1C returned UCH37 DUB inh -17.3, UPR CHOP act 0.2, Fh CTSL1 inh -1.4, CHOP inhibitor 99.8*, UPR XBP1 act 2.6 and CHOP inh conf 99.3*.
For CCCn1c(/N=C/c2c[nH]c3ccccc23)nc2ccccc21 the results were UPR CHOP act 4.3, Fh CTSL1 inh 2.6, CHOP inhibitor 104.6*, UPR XBP1 act 0.6 and CHOP inh conf 4.1.
For CC1(C)Oc2ccc(C(=O)NN=Cc3ccc(O)cc3)cc2NC1=O the results were UCH37 DUB inh 1.7.
`O=C(OCn1ncc(Cl)c(Cl)c1=O)c1ccc(F)cc1` gave UPR CHOP act -10.9, Fh CTSL1 inh -5.6, CHOP inhibitor 106.5*, UPR XBP1 act -5.1 and CHOP inh conf 122.9*.
For Cc1cc(OCC(=O)N2CCCC2)cc(C)c1Cl the results were UCH37 DUB inh 3.9, UPR CHOP act 8.2, Fh CTSL1 inh -2.4, CHOP inhibitor 9.8 and UPR XBP1 act 1.9.
Screening Cc1ccc(S(=O)(=O)N2CCOCC2)cc1NC(=O)c1cc2c(s1)CCC2 returned UCH37 DUB inh 0.6, UPR CHOP act -0.4, Fh CTSL1 inh 1.2, CHOP inhibitor 3.1 and UPR XBP1 act -0.7.
COc1ccc(C=NNC(=O)c2ccc([N+](=O)[O-])c(C)c2)cc1COc1ccccc1C(N)=O was read as UCH37 DUB inh 1.3.
Screening COCc1cc(=O)[nH]c(/N=C(\N)Nc2cccc(C)c2)n1 returned UPR CHOP act -3.1, Fh CTSL1 inh -0.7, CHOP inhibitor 7.2 and UPR XBP1 act -1.3.
COc1cc(C=NNC(N)=O)cc(Br)c1OCc1ccc(C)cc1 was read as UCH37 DUB inh 1.0.
For Oc1ccc(-c2csc(-c3cccnc3)n2)cc1O the results were UCH37 DUB inh 1.7, UPR CHOP act 31.2, Fh CTSL1 inh -0.2, CHOP inhibitor 39.9 and UPR XBP1 act 0.2.
For O=P(CCCCCCCCCP(=O)(c1ccccc1)c1ccccc1)(c1ccccc1)c1ccccc1 the results were UCH37 DUB inh 3.1, UPR CHOP act 9.6, Fh CTSL1 inh 1.8, CHOP inhibitor 99.5*, UPR XBP1 act 1.6 and CHOP inh conf 49.7.
Screening CCOc1ccc(-n2c(SCC(=O)Nc3ccc(Br)cc3)nc3n[nH]c(C)c3c2=N)cc1 returned UCH37 DUB inh -49.7, UPR CHOP act 11.6, Fh CTSL1 inh -1.8, CHOP inhibitor 103.4*, UPR XBP1 act -0.9 and CHOP inh conf 107.6*.
For O=C(NN=Cc1cccnc1)c1cc(-c2ccc(Br)cc2)nc2ccccc12 the results were UCH37 DUB inh 2.2.
`O=S(=O)(NC1CC1)c1ccc(S(=O)(=O)N2CCN3CCCC3C2)cc1` (stereo unspecified) gave UCH37 DUB inh -0.5, UPR CHOP act -2.0, Fh CTSL1 inh 2.2, CHOP inhibitor 6.8 and UPR XBP1 act -2.1.
For CC(=NNC(=O)c1ccccc1)c1ccccc1F the results were UCH37 DUB inh 6.2.
COc1ccccc1-c1cc(SC)c(C#N)c(=O)o1 was read as UPR CHOP act 23.4, Fh CTSL1 inh 2.0, CHOP inhibitor 93.8* and UPR XBP1 act -1.2.
Screening Cc1ccc(C(C)C)c(OCC(=O)NN=Cc2ccc(S(=O)(=O)O)o2)c1 returned UCH37 DUB inh 4.0.
O=C1/C(=C/c2ccncc2)CCC/C1=C\c1ccncc1 was read as UCH37 DUB inh 6.0, CHOP inhibitor 98.2* and CHOP inh conf 78.4*.
